The values that follow come from ChEMBL document CHEMBL1123865, “Synthesis and antitumor activity of N-terminal proline-containing peptide-(chloroethyl)nitrosoureas” (J Med Chem, 1987).

Activity calls are given as the source filed them. The calls are words filed in the database; no cut-off is given here. Peptide text beside a SMILES is read from it. * marks the point of attachment. Carbamoyl(2-ClEt,NO) = O=NN(CCCl)C(=O)*; Boc = CC(C)(C)OC(=O)*; For = O=C*

For data set [1], the system named is L1210. The data set is described as follows: Antitumor activity against L1210 Leukemia in mice at a dose of 100 mg/kg was determined. In kind it is functional, Mus musculus. Summed up: (§1)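 L1210 leukemia in mice, 10 per group, treated with one ip injection 1 day after tumor transplantation at 0.1 mL/10 g body weight. Dose was dissolved in 0.2 mL DMSO and diluted to 10 mL with 0.9% NaCl. Controls received saline or solvent. %ILS = [(T − C)/C] × 100, using median survival days. Cures were scored on day 60 post-transplant.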

A short description of data set [2]: Antitumor activity against L1210 Leukemia in mice expressed as 50% lethal dose was determined at a dose of 100 mg/kg. On the set-up: dose 100 mg/kg. It is filed as ADME, organism-based. The settings on record: mouse, in vivo.
The subject of data set [3] is L1210. The data set is described as follows: Antitumor activity against L1210 Leukemia in mice at a dose of 100 mg/kg expressed as percent of increase in life span after day 60s was determined. In kind it is functional. Particulars: Mus musculus. A digest of the protocol:
(§2)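 L1210 leukemia-bearing mice, 10 per group; controls got saline or solvent. Dose was dissolved in 0.2 mL DMSO, diluted to 10 mL with 0.9% NaCl, and given as one ip injection (0.1 mL/10 g body weight) 1 day after transplantation. %ILS = [(T − C)/C] × 100 from median survival days, treated versus untreated. Cures were counted on day 60 after transplantation.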

Data set [4] deals with L1210. The data set is described as follows: Antitumor activity against L1210 Leukemia in mice at a dose of 50 mg/kg was determined. In kind it is functional, Mus musculus. Summed up: as §1
Data set [5] has as its system L1210. Description: Antitumor activity against L1210 Leukemia in mice at a dose of 200 mg/kg was determined. It is filed as functional, Mus musculus. A digest of the protocol: as §1
Data set [6] in a line: Antitumor activity against L1210 Leukemia in mice expressed as 50% lethal dose was determined at 200 mg/kg. It is filed as ADME, organism-based. The arrangement: dose 200 mg/kg. Particulars: mouse, in vivo.
Data set [7] deals with L1210. The data set is described as follows: Antitumor activity against L1210 Leukemia in mice at a dose of 200 mg/kg expressed as percent of increase in life span after day 60s was determined. Particulars: Mus musculus. It is filed as functional. Summed up: as §2
Data set [8] deals with L1210. Description: Antitumor activity against L1210 Leukemia in mice at a dose of 50 mg/kg expressed as percent of increase in life span after day 60s was determined. Particulars: Mus musculus. In kind it is functional. A digest of the protocol: as §2
In data set [9] the test system is L1210. The data set is described as follows: Antitumor activity against L1210 Leukemia in mice at a dose of 30 mg/kg expressed as percent of increase in life span after day 60s was determined. In kind it is functional. Particulars: Mus musculus. A digest of the protocol:
as §2

The test system of data set [10] is L1210. Description: Antitumor activity against L1210 Leukemia in mice at a dose of 30 mg/kg was determined. It is filed as functional, Mus musculus. A digest of the protocol: as §1
For data set [11], the system named is L1210. The data set is described as follows: Antitumor activity against L1210 Leukemia in mice at a dose of 30 mg/kg expressed as percent of increase in life span after day 60s was determined; no effect. It is filed as functional, organism-based. The arrangement: dose 30 mg/kg. The settings on record: Mus musculus. Summed up:
as §2

The subject of data set [12] is L1210. The data set is described as follows: Antitumor activity against L1210 Leukemia in mice at a dose of 100 mg/kg expressed as percent of increase in life span after day 60s was determined; no effect. In kind it is functional, organism-based. The settings on record: Mus musculus. On the set-up: dose 100 mg/kg. Summed up:
as §2

Data set [13] deals with L1210. Description: Antitumor activity against L1210 Leukemia in mice at a dose of 130 mg/kg was determined. It is filed as functional, Mus musculus.
A short description of data set [14]: Antitumor activity against L1210 Leukemia in mice expressed as 50% lethal dose was determined at a dose of 130 mg/kg. In kind it is ADME, organism-based. On the set-up: dose 130 mg/kg. The settings on record: mouse, in vivo.
Data set [15] concerns L1210. The data set is described as follows: Antitumor activity against L1210 Leukemia in mice at a dose of 200 mg/kg expressed as percent of increase in life span or the percent of surviving animals on day 60 was determined. It is filed as functional. Particulars: Mus musculus, L1210, 1440 h. A digest of the protocol:
as §2

Compound `NC(=O)C1CCCN1C(=O)N(CCCl)N=O` (centres undefined) had an MED in the data set with L1210 [1] of 0.403 mmol/kg. For the same compound, in [2], the median lethal dose (LD50) came to 140 mg/kg. In the data set with L1210 [3], this compound yielded an increase in life span (ILS) at 100 mg/kg of 420%.
`CC(C)[C@H](NC(=O)[C@@H]1CCCN1C(=O)[C@H](CCCCNC(=O)N(CCCl)N=O)NC(=O)N(CCCl)N=O)C(N)=O` returned an MED with L1210 [1] of 0.16 mmol/kg. Moreover, the LD50 in data set [2] was 250 mg/kg. In the data set on L1210 [3], this compound showed an increase in life span (ILS) at 100 mg/kg of 380%.
Consider `CC(C)[C@H](NC(=O)[C@@H]1CCCN1C(=O)[C@H](CCCCNC=O)NC(=O)[C@@H]1CCCN1C(=O)N(CCCl)N=O)C(N)=O` ({Carbamoyl(2-ClEt,NO)}-PK(For)PV-NH2), for which the figures for the MED in the data set with L1210 [1], with L1210 [4] and with L1210 [5] were 0.16 mmol/kg, 0.083 mmol/kg and 0.32 mmol/kg, respectively. In addition, the increase in life span (ILS) at 100 mg/kg in the data set on L1210 [3] stood at 80%. The same compound had an LD50 in data set [6] of 250 mg/kg. In addition, the ILS at 200 mg/kg in the data set with L1210 [7] is 80%. The same compound returned an ILS at 50 mg/kg in the data set with L1210 [8] of 40%.
As for `CC(C)[C@H](NC(=O)[C@@H]1CCCN1C(=O)[C@H](CCCCNC=O)NC(=O)N(CCCl)N=O)C(N)=O`, the MED in the data set with L1210 [1] was determined as 0.2 mmol/kg; with L1210 [10], 0.059 mmol/kg; in the data set on L1210 [5] it was 0.4 mmol/kg. The same compound had an increase in life span (ILS) at 30 mg/kg in the data set with L1210 [9] of 70%. Moreover, the increase in lifespan (ILS) at 100 mg/kg with L1210 [3] was 110%. Besides, the LD50 in [6] is 260 mg/kg. In the data set with L1210 [7], the ILS at 200 mg/kg turned out to be 190%.
In the case of `CC(C)[C@H](NC(=O)[C@@H]1CCCN1C(=O)[C@H](CCCCNC(=O)N(CCCl)N=O)NC(=O)[C@@H]1CCCN1C(=O)N(CCCl)N=O)C(N)=O` ({Carbamoyl(2-ClEt,NO)}-PK(Carbamoyl(2-ClEt,NO))PV-NH2), the MED was 0.14 mmol/kg in the data set with L1210 [1], 0.042 mmol/kg in the data set with L1210 [10] and 0.28 mmol/kg with L1210 [5]. The same compound registered an increase in life span (ILS) at 30 mg/kg in the data set with L1210 [9] of 100%. In addition, the median lethal dose (LD50) in data set [6] was found to be 220 mg/kg. This compound came in with an ILS at 200 mg/kg in the data set on L1210 [7] of 120%.
With `CC(C)[C@H](NC(=O)[C@@H]1CCCN1C(=O)N(CCCl)N=O)C(N)=O`, in the data set with L1210 [1], the MED was 0.28 mmol/kg. This compound displayed an LD50 in data set [2] of 150 mg/kg.
Consider `CC(C)[C@H](NC(=O)[C@@H]1CCCN1C(=O)[C@H](CCCCNOC(=O)C(C)(C)C)NC(=O)[C@@H]1CCCN1C(=O)N(CCCl)N=O)C(N)=O`, for which the ILS entry with L1210 [11] and with L1210 [12] was “inactive” throughout.
The compound `CC(C)[C@H](NC(=O)[C@@H]1CCCN1C(=O)[C@@H](N)CCCCNC=O)C(N)=O.Cl` (H-Lys(For)-Pro-Val-NH2) registered an MED in the data set with L1210 [1] of 0.24 mmol/kg. Besides, in the data set on L1210 [12], the ILS entry was “inactive”.
Take `CC(C)[C@H](NC(=O)[C@@H]1CCCN1C(=O)[C@H](CCCCN)NC(=O)N(CCCl)N=O)C(N)=O.Cl`: the MED with L1210 [13] was found to be 0.25 mmol/kg. In [14], this compound returned an LD50 of 175 mg/kg.
Turning to `CC(C)[C@H](NC(=O)[C@@H]1CCCN1C(=O)[C@H](CCCCNC(=O)OC(C)(C)C)NC(=O)[C@@H]1CCCN1C(=O)N(CCCl)N=O)C(N)=O` ({Carbamoyl(2-ClEt,NO)}-PK(Boc)PV-NH2) [listing 1 of 2 here], the median lethal dose (LD50) in data set [6] was found to be 300 mg/kg.
As to `CC(C)[C@H](NC(=O)[C@@H]1CCCN1C(=O)[C@H](CCCCNC(=O)OC(C)(C)C)NC(=O)[C@@H]1CCCN1C(=O)N(CCCl)N=O)C(N)=O` ({Carbamoyl(2-ClEt,NO)}-PK(Boc)PV-NH2) [listing 2 of 2 here], the results for the MED in the data set with L1210 [1], in the data set on L1210 [10] and in the data set with L1210 [5] were 0.15 mmol/kg, 0.045 mmol/kg and 0.3 mmol/kg, respectively. Besides, the ILS at 200 mg/kg in the data set on L1210 [15] came to 30%.
